Converted amounts (≈) assume the structure as drawn.
Columns and labels:
Streptococcus pneumoniae [1] = assay: Antibacterial activity against erythromycin-resistant Streptococcus pneumoniae 205; format: functional
Method in brief: (§1)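 MIC by broth microdilution following CLSI (formerly NCCLS) guidelines for S. pneumoniae.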

Streptococcus pneumoniae [2] = assay: Antibacterial activity against erythromycin-susceptible Streptococcus pneumoniae ATCC 49619; format: functional; method in brief: as §1

In the case of `CO[C@]1(C)C[C@H](O[C@H]2[C@H](C)[C@@H](O[C@@H]3O[C@H](C)C[C@H](N(C)C)[C@H]3O)[C@@](C)(O)C[C@@H](C)[C@H](O)[C@H](C)CN(C)[C@@H](COCc3ccccc3)COC(=O)[C@@H]2C)O[C@@H](C)[C@@H]1O`, the MIC (Streptococcus pneumoniae [1]) is reported as 128 µg/mL (≈ 158 µM) and the MIC (Streptococcus pneumoniae [2]) is reported as 2 µg/mL (≈ 2.47 µM).

Compound `CO[C@]1(C)C[C@H](O[C@H]2[C@H](C)[C@@H](O[C@@H]3O[C@H](C)C[C@H](N(C)C)[C@H]3O)[C@@](C)(O)C[C@@H](C)[C@H](O)[C@H](C)CN(C)C[C@H](COCc3ccccc3)OC(=O)[C@@H]2C)O[C@@H](C)[C@@H]1O` has an MIC (Streptococcus pneumoniae [1]) of 32 µg/mL (≈ 39.5 µM) and an MIC (Streptococcus pneumoniae [2]) of 0.12 µg/mL (≈ 0.148 µM).

`CC[C@H]1OC(=O)[C@H](C)[C@@H](O[C@H]2C[C@@](C)(OC)[C@@H](O)[C@H](C)O2)[C@H](C)[C@@H](O[C@@H]2O[C@H](C)C[C@H](N(C)C)[C@H]2O)[C@](C)(OC)C[C@@H](C)C(=O)[C@H](C)[C@@H](O)[C@]1(C)O` [CLARITHROMYCIN] gave an MIC (Streptococcus pneumoniae [1]) greater than 128 µg/mL and an MIC (Streptococcus pneumoniae [2]) of 0.03 µg/mL (≈ 0.0401 µM).

In the case of `CO[C@]1(C)C[C@H](O[C@H]2[C@H](C)[C@@H](O[C@@H]3O[C@H](C)C[C@H](N(C)C)[C@H]3O)[C@@](C)(O)C[C@@H](C)[C@H](O)[C@H](C)CN(C)C[C@@H](COCc3ccccc3)OC(=O)[C@@H]2C)O[C@@H](C)[C@@H]1O`, the MIC (Streptococcus pneumoniae [1]) is reported as 64 µg/mL (≈ 78.9 µM) and the MIC (Streptococcus pneumoniae [2]) is reported as 1 µg/mL (≈ 1.23 µM).

With `CO[C@]1(C)C[C@H](O[C@H]2[C@H](C)[C@@H](O[C@@H]3O[C@H](C)C[C@H](N(C)C)[C@H]3O)[C@@](C)(O)C[C@@H](C)[C@H](O)[C@H](C)CN(C)CCOC(=O)[C@@H]2C)O[C@@H](C)[C@@H]1O` the MIC (Streptococcus pneumoniae [1]) was greater than 128 µg/mL and the MIC (Streptococcus pneumoniae [2]) was 4 µg/mL (≈ 5.79 µM).
